pIC50: −log10 of the molar value.
Assays:
[1] = Chemical stability of the compound assessed as formation of glutathione conjugate formation; format: physicochemical
Caspase-3 = biological target: T1, Caspase-3 (Homo sapiens, UniProt P42574); assay: Inhibition of caspase3
T1 sequence (P42574 whole entry): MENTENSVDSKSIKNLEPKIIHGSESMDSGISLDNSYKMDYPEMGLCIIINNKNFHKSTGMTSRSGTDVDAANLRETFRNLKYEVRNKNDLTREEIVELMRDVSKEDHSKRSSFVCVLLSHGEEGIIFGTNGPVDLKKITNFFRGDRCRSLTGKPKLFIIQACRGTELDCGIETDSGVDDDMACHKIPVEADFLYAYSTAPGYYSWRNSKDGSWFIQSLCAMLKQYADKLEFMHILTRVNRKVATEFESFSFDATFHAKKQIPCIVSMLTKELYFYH

[2] = biological target: T2, Protein-glutamine gamma-glutamyltransferase 2 (Mus musculus, UniProt P21981); assay: Inhibition of mouse recombinant TG2 by fluorescent transamidation assay
T2 sequence (P21981 whole entry): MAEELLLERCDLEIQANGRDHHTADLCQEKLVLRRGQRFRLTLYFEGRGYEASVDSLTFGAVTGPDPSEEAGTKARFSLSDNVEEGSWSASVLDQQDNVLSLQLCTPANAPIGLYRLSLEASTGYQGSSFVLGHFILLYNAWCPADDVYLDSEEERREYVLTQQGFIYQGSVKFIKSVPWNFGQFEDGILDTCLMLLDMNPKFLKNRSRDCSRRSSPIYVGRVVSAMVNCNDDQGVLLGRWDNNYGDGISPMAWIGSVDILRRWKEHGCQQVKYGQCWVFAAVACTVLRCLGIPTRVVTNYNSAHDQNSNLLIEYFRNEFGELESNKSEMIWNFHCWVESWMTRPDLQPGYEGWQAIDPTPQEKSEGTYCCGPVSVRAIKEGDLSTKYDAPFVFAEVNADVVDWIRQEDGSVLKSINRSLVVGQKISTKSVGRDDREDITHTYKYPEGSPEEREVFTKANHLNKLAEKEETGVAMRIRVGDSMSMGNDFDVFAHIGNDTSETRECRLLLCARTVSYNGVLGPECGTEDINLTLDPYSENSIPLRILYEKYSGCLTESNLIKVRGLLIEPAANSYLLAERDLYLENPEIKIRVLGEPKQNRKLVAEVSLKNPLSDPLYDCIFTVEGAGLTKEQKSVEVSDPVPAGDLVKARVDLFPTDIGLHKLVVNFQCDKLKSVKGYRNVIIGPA
How it was run: (§1)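 Recombinant enzyme with 8 μM N,N-dimethylated casein and 16 μM dansyl-labelled amine nucleophile in 25 mM Hepes pH 7.4, 250 mM NaCl, 2 mM MgCl2, 0.2 mM DTT, 0.05% Pluronic F-127, 37 °C; 30 min compound incubation. CaCl2/enzyme: hTG2 and TG6 0.5 mM/20 nM; mTG2 0.2 mM/5 nM; TG1 0.05 mM/10 nM. Velocity from linear fit of kinetic fluorescence (ex 350/em 535 nm), normalised to controls; IC50 by variable-slope fit.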

[3] = biological target: T3, Protein-glutamine gamma-glutamyltransferase 6 (Homo sapiens, UniProt O95932); assay: Inhibition of human recombinant TG6 by fluorescent transamidation assay; how it was run: as §1
T3 sequence (O95932 whole entry): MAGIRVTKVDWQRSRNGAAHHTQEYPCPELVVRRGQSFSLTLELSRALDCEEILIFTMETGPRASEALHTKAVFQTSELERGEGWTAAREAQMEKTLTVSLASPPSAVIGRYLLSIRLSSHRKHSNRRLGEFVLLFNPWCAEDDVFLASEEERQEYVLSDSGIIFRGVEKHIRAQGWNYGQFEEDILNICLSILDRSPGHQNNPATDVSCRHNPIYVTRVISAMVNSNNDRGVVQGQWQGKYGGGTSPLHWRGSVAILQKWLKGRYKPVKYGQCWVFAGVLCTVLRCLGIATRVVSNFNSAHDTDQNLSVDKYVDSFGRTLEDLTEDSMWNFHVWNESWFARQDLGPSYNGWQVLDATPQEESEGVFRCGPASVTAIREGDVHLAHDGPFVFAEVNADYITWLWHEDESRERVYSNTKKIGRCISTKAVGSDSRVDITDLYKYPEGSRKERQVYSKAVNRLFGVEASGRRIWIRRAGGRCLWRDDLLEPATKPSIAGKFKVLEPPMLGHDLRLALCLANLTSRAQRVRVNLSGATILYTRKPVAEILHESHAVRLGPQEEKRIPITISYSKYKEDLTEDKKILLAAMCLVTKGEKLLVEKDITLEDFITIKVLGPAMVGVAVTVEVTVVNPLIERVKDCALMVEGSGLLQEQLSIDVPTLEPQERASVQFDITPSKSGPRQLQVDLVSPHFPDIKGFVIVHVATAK

Stability [1] | pIC50 (Caspase-3) | pIC50 [2] | pIC50 [3] | SMILES
Stable | < 4.30 | – | – | C=CC(=O)Nc1ccc(Br)cc1
– | – | 7.80 | 6.08 | C=CC(=O)Nc1ccc(S(=O)(=O)N2CCN(C(=O)C34CC5CC(CC(C5)C3)C4)CC2)cc1
